Measurements published in ChEMBL document CHEMBL3399946, “Structure-activity relationships of substituted 1H-indole-2-carboxamides as CB1 receptor allosteric modulators” (Bioorg Med Chem, 2015).

Assays:
Cannabinoid receptor 1 [1] = biological target: T1, Cannabinoid receptor 1 (Homo sapiens, UniProt P21554); experiment: Antagonist activity at human CB1 receptor expressed in CHO-RD-HGA16 cells assessed as inhibition of CP55940-induced calcium mobilization incubated for 15 mins prior to CP55940 addition by FLIPR assay; assay type: functional, cell-based
[2] = biological target: Cannabinoid receptor 2 (Homo sapiens) (UniProt P34972); experiment: Antagonist activity at human CB2 receptor expressed in CHO-RD-HGA16 cells assessed as inhibition of CP55940-induced calcium mobilization at 10 uM incubated for 15 mins prior to CP55940 addition by FLIPR assay; assay type: functional, cell-based
Cannabinoid receptor 1 [3] = biological target: T1, Cannabinoid receptor 1; experiment: Agonist activity at human CB1 receptor expressed in CHO-RD-HGA16 cells at 10 uM after 15 mins by FLIPR assay relative to CP55940; assay type: cell-based
In short: (§1)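 Stably transfected CHO-RD-HGA16 cells (human CB1, or CB2 for line 2) seeded the day before (CB1 25,000, CB2 30,000 cells/well), cultured overnight at 37°C, 5% CO2. Loaded 45 min at 37°C with Calcium 5 dye in HBSS/20 mM HEPES/2.5 mM probenecid, pH 7.4.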

[4] = biological target: Cannabinoid receptor 2 (Homo sapiens) (UniProt P34972); experiment: Agonist activity at human CB2 receptor expressed in CHO-RD-HGA16 cells at 10 uM after 15 mins by FLIPR assay relative to CP55940; assay type: cell-based; in short: as §1
Cannabinoid receptor 1 [5] = biological target: T1, Cannabinoid receptor 1; experiment: Allosteric modulation of human CB1 receptor expressed in CHO-RD-HGA16 cells assessed as reduction of CP55940 Emax by calcium mobilization assay; assay type: functional, cell-based
In short: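 CB1-expressing CHO-RD-HGA16 cells seeded at 25,000/well the previous day and loaded with Calcium 5 dye for 45 min at 37°C (HBSS, 20 mM HEPES, 2.5 mM probenecid, pH 7.4). Pretreated 15 min at 37°C with a single concentration of test compound, then serial dilutions of CP55,940 added on FLIPR Tetra. Fluorescence plotted against agonist concentration.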

Cannabinoid receptor 2 (Homo sapiens), sequence (P34972 whole entry): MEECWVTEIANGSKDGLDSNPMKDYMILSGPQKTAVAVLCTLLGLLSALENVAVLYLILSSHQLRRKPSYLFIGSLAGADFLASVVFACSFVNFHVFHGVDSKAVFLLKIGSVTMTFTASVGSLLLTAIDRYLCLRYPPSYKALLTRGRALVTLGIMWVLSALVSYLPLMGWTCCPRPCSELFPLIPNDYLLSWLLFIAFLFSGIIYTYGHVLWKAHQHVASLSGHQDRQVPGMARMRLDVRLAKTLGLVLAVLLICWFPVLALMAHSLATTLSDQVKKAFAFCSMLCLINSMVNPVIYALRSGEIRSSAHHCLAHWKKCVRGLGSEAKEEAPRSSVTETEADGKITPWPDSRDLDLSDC
T1 sequence (P21554 whole entry): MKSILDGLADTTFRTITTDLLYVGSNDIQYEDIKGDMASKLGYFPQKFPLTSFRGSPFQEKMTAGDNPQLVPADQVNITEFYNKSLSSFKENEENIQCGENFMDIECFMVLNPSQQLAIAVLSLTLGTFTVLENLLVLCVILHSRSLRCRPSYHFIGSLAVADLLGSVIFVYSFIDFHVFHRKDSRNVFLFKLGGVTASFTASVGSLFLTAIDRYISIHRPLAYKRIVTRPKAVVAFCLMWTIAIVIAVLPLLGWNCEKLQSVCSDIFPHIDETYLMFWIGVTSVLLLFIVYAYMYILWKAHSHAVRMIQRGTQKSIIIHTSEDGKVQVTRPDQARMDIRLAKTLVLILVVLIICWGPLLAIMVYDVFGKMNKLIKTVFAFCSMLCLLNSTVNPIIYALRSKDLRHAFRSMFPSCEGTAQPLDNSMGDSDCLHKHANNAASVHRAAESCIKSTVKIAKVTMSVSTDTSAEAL

## CCc1c(C(=O)NCCc2cccc(Cl)c2)[nH]c2ccc(Cl)cc12
Cannabinoid receptor 1 [1]
  IC50: 0.831 µM
[2]
  inhibition: 24.8%
Cannabinoid receptor 1 [3]
  Activity: < 30%
[4]
  Activity: < 30%

## CCc1c(C(=O)NCCc2cccc(N(C)C)c2)[nH]c2ccc(Cl)cc12
Cannabinoid receptor 1 [1]
  IC50: > 10 µM
[2]
  inhibition: -3.7%

## CCc1c(C(=O)N2CCN(c3ccc(Cl)cc3)CC2)[nH]c2ccc(Cl)cc12
Cannabinoid receptor 1 [1]
  IC50: > 10 µM
Cannabinoid receptor 1 [3]
  Activity: < 30%
[4]
  Activity: < 30%

## CCc1c(C(=O)NCCc2ccc(C(C)(C)C)cc2)[nH]c2ccc(Cl)cc12
Cannabinoid receptor 1 [1]
  IC50: 2.43 µM
Cannabinoid receptor 1 [3]
  Activity: < 30%
[4]
  Activity: < 30%

## CCc1c(C(=O)NC2CCN(Cc3ccccc3)C2)[nH]c2ccc(Cl)cc12 (configuration not stated)
Cannabinoid receptor 1 [1]
  IC50: 4.76 µM
[2]
  inhibition: -6.2%
Cannabinoid receptor 1 [3]
  Activity: < 30%
[4]
  Activity: < 30%

## CCc1c(C(=O)Nc2cccc(-c3cccc(N(C)C)n3)c2)[nH]c2ccc(Cl)cc12
Cannabinoid receptor 1 [1]
  IC50: > 10 µM
Cannabinoid receptor 1 [3]
  Activity: < 30%
[4]
  Activity: < 30%

## CCc1c(C(=O)NCCc2ccc(Cl)cc2)[nH]c2ccc(Cl)cc12
Cannabinoid receptor 1 [1]
  IC50: 2.5 µM
[2]
  inhibition: -4.8%
Cannabinoid receptor 1 [3]
  Activity: < 30%
[4]
  Activity: < 30%

## CCc1c(C(=O)NCCc2ccc(N(CC)CC)cc2)[nH]c2ccc(Cl)cc12
Cannabinoid receptor 1 [1]
  IC50: 0.483 µM
Cannabinoid receptor 1 [3]
  Activity: < 30%
[4]
  Activity: < 30%

## CCCN(CCC)c1ccc(CCNC(=O)c2[nH]c3ccc(Cl)cc3c2CC)cc1
Cannabinoid receptor 1 [1]
  IC50: 1.8 µM
Cannabinoid receptor 1 [3]
  Activity: < 30%
[4]
  Activity: < 30%

## O=C(NCCc1ccc(N2CCCCC2)cc1)c1cc2cc(Cl)ccc2[nH]1
Cannabinoid receptor 1 [1]
  IC50: 0.212 µM
[2]
  inhibition: 15%
Cannabinoid receptor 1 [3]
  Activity: < 30%
[4]
  Activity: < 30%

## CCc1c(C(=O)N2CCN(c3ccccc3)CC2)[nH]c2ccc(Cl)cc12
Cannabinoid receptor 1 [1]
  IC50: > 10 µM
Cannabinoid receptor 1 [3]
  Activity: < 30%
[4]
  Activity: < 30%

## CCc1c(C(=O)NCCc2cccc(OC)c2)[nH]c2ccc(Cl)cc12
Cannabinoid receptor 1 [1]
  IC50: 2.1 µM
[2]
  inhibition: -6%
Cannabinoid receptor 1 [3]
  Activity: < 30%
[4]
  Activity: < 30%

## CCc1c(C(=O)NCCc2ccc(OC)cc2)[nH]c2ccc(Cl)cc12
Cannabinoid receptor 1 [1]
  IC50: 2.56 µM
Cannabinoid receptor 1 [3]
  Activity: < 30%
[4]
  Activity: < 30%

## CCc1c(C(=O)NCCc2ccccc2Cl)[nH]c2ccc(Cl)cc12
Cannabinoid receptor 1 [1]
  IC50: 5.81 µM
[2]
  inhibition: 28.5%
Cannabinoid receptor 1 [3]
  Activity: < 30%
[4]
  Activity: < 30%

## CCN(CC)c1ccc(CCNC(=O)c2cc3cc(Cl)ccc3[nH]2)cc1
Cannabinoid receptor 1 [1]
  IC50: 0.079 µM
[2]
  inhibition: 0.7%
Cannabinoid receptor 1 [3]
  Activity: < 30%
[4]
  Activity: < 30%
Cannabinoid receptor 1 [5]
  Activity: Dose-dependent effect

## Cc1c(C(=O)NCCc2ccc(N3CCCCC3)cc2)[nH]c2ccc(F)cc12
Cannabinoid receptor 1 [1]
  IC50: 0.279 µM
[2]
  inhibition: -8.2%
Cannabinoid receptor 1 [3]
  Activity: < 30%
[4]
  Activity: < 30%

## CCc1c(C(=O)NCCc2ccc(N3CCCCC3)cc2)[nH]c2ccc(Cl)cc12
Cannabinoid receptor 1 [1]
  IC50: 0.853 µM
Cannabinoid receptor 1 [3]
  Activity: < 30%
[4]
  Activity: < 30%
Cannabinoid receptor 1 [5]
  Activity: Dose-dependent effect

## CCc1c(C(=O)NCCc2ccc(Cl)c(Cl)c2)[nH]c2ccc(Cl)cc12
Cannabinoid receptor 1 [1]
  IC50: 2.17 µM
[2]
  inhibition: -3.2%
Cannabinoid receptor 1 [3]
  Activity: < 30%
[4]
  Activity: < 30%

## CCc1c(C(=O)NCCc2ccc(OC)c(O)c2)[nH]c2ccc(Cl)cc12
Cannabinoid receptor 1 [1]
  IC50: > 10 µM
[2]
  inhibition: -7%
Cannabinoid receptor 1 [3]
  Activity: < 30%
[4]
  Activity: < 30%

## CCCCCC(=O)Nc1ccc(CCNC(=O)c2[nH]c3ccc(Cl)cc3c2CC)cc1
Cannabinoid receptor 1 [1]
  IC50: > 10 µM
[2]
  inhibition: 1%
Cannabinoid receptor 1 [3]
  Activity: < 30%
[4]
  Activity: < 30%

## CCCC(=O)Nc1ccc(CCNC(=O)c2[nH]c3ccc(Cl)cc3c2CC)cc1
Cannabinoid receptor 1 [1]
  IC50: > 10 µM
[2]
  inhibition: 43%
Cannabinoid receptor 1 [3]
  Activity: < 30%
[4]
  Activity: < 30%

## CCN(CC)c1ccc(CCNC(=O)c2cc3cc(F)ccc3[nH]2)cc1
Cannabinoid receptor 1 [1]
  IC50: 0.318 µM
Cannabinoid receptor 1 [3]
  Activity: < 30%
[4]
  Activity: < 30%

## CCN(CC)c1ccc(CCNC(=O)c2[nH]c3ccc(F)cc3c2C)cc1
Cannabinoid receptor 1 [1]
  IC50: 0.151 µM
Cannabinoid receptor 1 [3]
  Activity: < 30%
[4]
  Activity: < 30%

## CCc1c(C(=O)NCCc2ccc(NC(C)=O)cc2)[nH]c2ccc(Cl)cc12
Cannabinoid receptor 1 [1]
  IC50: > 10 µM
[2]
  inhibition: -3.3%
Cannabinoid receptor 1 [3]
  Activity: < 30%
[4]
  Activity: < 30%

## CCc1c(C(=O)NCCc2ccc(N(CC)CC)cc2)[nH]c2ccc(F)cc12
Cannabinoid receptor 1 [1]
  IC50: 0.361 µM
Cannabinoid receptor 1 [3]
  Activity: < 30%
[4]
  Activity: < 30%

## CCc1c(C(=O)NCCc2cccc(O)c2)[nH]c2ccc(Cl)cc12
Cannabinoid receptor 1 [1]
  IC50: > 10 µM
[2]
  inhibition: -0.1%
Cannabinoid receptor 1 [3]
  Activity: < 30%
[4]
  Activity: < 30%

## CCc1c(C(=O)NCCc2ccc(N(C)C)cc2)[nH]c2ccc(Cl)cc12
Cannabinoid receptor 1 [1]
  IC50: 0.787 µM
Cannabinoid receptor 1 [3]
  Activity: < 30%
[4]
  Activity: < 30%

## CCc1c(C(=O)NCCc2ccccc2)[nH]c2ccc(Cl)cc12
Cannabinoid receptor 1 [1]
  IC50: 3.15 µM
[2]
  inhibition: -6.2%
Cannabinoid receptor 1 [3]
  Activity: < 30%
[4]
  Activity: < 30%

## CCc1c(C(=O)NCCc2ccc(N(C)C)cc2)[nH]c2ccc(F)cc12
Cannabinoid receptor 1 [1]
  IC50: 0.205 µM
Cannabinoid receptor 1 [3]
  Activity: < 30%
[4]
  Activity: < 30%
Cannabinoid receptor 1 [5]
  Activity: Dose-dependent effect

## CCc1c(C(=O)NCCc2ccc3c(c2)OCO3)[nH]c2ccc(Cl)cc12
Cannabinoid receptor 1 [1]
  IC50: 4.32 µM
[2]
  inhibition: 25.8%
Cannabinoid receptor 1 [3]
  Activity: < 30%
[4]
  Activity: < 30%

## CCc1c(C(=O)NCCc2ccc(N3CCCCC3)cc2)[nH]c2ccc(F)cc12
Cannabinoid receptor 1 [1]
  IC50: 0.605 µM
Cannabinoid receptor 1 [3]
  Activity: < 30%
[4]
  Activity: < 30%

## CCCCCCNc1ccc(CCNC(=O)c2[nH]c3ccc(Cl)cc3c2CC)cc1
Cannabinoid receptor 1 [1]
  IC50: 3.62 µM
Cannabinoid receptor 1 [3]
  Activity: < 30%
[4]
  Activity: < 30%

## CCc1c(C(=O)NCCc2ccc([N+](=O)[O-])cc2)[nH]c2ccc(Cl)cc12
Cannabinoid receptor 1 [1]
  IC50: 5.74 µM
[2]
  inhibition: 34.8%
Cannabinoid receptor 1 [3]
  Activity: < 30%
[4]
  Activity: < 30%

## O=C(NCCc1ccc(N2CCCCC2)cc1)c1cc2cc(F)ccc2[nH]1
Cannabinoid receptor 1 [1]
  IC50: 0.319 µM
[2]
  inhibition: 20.8%
Cannabinoid receptor 1 [3]
  Activity: < 30%
[4]
  Activity: < 30%
